Reference: ChEMBL document CHEMBL2417491, “Design, synthesis and biological evaluation of aryl pyrimidine derivatives as potential leishmanicidal agents” (Bioorg Med Chem Lett, 2013)
Active and inactive are the calls of the source. No cut-off for these calls is given here.

Legend:
Syrian golden hamster = test: Toxicity in golden hamster at 50 mg/kg, ip; type: organism-based, Mesocricetus auratus; design: dose 50 mg/kg, route intraperitoneal; details: in vivo
Leishmania donovani [1] = test: Antileishmanial activity against Leishmania donovani infected in golden hamster assessed as inhibition of parasite multiplication at 50 mg/kg, ip for 5 days measured after 7 days by Giemsa staining-based assay; type: functional; details: for inhibition in vivo at 50 mg/kg: route intraperitoneal
How it was run: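 Hamsters infected with L. donovani received test compounds at 50 mg/kg/day ip for 5 days, starting after the infection was established. Parasite burden was determined by Giemsa staining. Efficacy was expressed as percent inhibition, comparing treated animals, untreated animals and the initial count in treated animals.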

[2] = (§1) Selectivity index, ratio of CC50 for African green monkey Vero cells to IC50 for Leishmania donovani amastigotes; type: functional
How it was run: (§2)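 Calculated as CC₅₀ on Vero cells divided by IC₅₀ on L. donovani intramacrophage amastigotes. Both values come from 72 h assays: MTT for Vero cells and a luciferase reporter for amastigotes.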

[3] = Cytotoxicity against African green monkey Vero cells after 72 hrs by MTT assay; type: cell-based; details: chlorocebus sabaeus
How it was run: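 Monkey kidney Vero cells were exposed to compounds for 72 h. Viable cells were detected with MTT, and CC₅₀ was estimated by the Huber & Koella method. Values are the mean of two independent experiments.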

Leishmania donovani [4] = test: Antileishmanial activity against Leishmania donovani amastigotes infected in mouse J774A1 cells after 72 hrs by luciferase reporter gene assay; type: functional, organism-based; details: J774.A1, 72 h
How it was run: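 Macrophage cells were seeded at 4 × 10³ per well, held 24 h in a CO₂ incubator, and then infected with 4 × 10⁴ promastigotes, which transform into intracellular amastigotes. Compounds were added at 0.62–40 and incubated 72 h. Read-out was luminescence after Steady-Glo addition, with inhibition derived against untreated controls. IC₅₀ is the mean of two independent experiments.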

[5] = Cytotoxicity against mouse J774A1 cells after 72 hrs; type: cell-based; details: j774.a1, 72 h
Leishmania donovani [6] = test: Antileishmanial activity against Leishmania donovani infected in golden hamster assessed as inhibition of parasite multiplication at 30 mg/kg, po for 5 days measured after 7 days by Giemsa staining-based assay; type: functional
Leishmania donovani [7] = test: Antileishmanial activity against Leishmania donovani infected in golden hamster assessed as inhibition of parasite multiplication at 40 mg/kg, ip for 5 days measured after 7 days by Giemsa staining-based assay; type: functional, organism-based; design: dose 40 mg/kg
How it was run: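 Reference-drug arm in the L. donovani-infected hamster model, dosed at 40 mg/kg ip daily for 5 days. After the infection was established, parasite burden was assessed by Giemsa staining. Percent inhibition came from comparing treated with untreated animals and with the initial count in treated animals.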

Vero = test: as §1; type: functional; how it was run: as §2

Molecule	IC50 (Leishmania donovani [4]) [µM]	Activity (Syrian golden hamster)	inhibition in vivo at 50 mg/kg (Leishmania donovani [1]) [%]	Ratio CC50/IC50 [2]	CC50 at 72 h [3] [µM]	Activity [5]	inhibition in vivo at 30 mg/kg (Leishmania donovani [6]) [%]	inhibition (Leishmania donovani [7]) [%]	Ratio CC50/IC50 (Vero)	inhibition (Leishmania donovani [1])
CCCCCCCCCCCCCCCCOP(=O)([O-])OCC[N+](C)(C)C [MILTEFOSINE]	–	–	–	4	–	–	98.1	–	–	–
CSc1cc(/C=C/c2ccc(O)cc2)nc(N)n1	–	Non-toxic	–	–	–	–	–	–	–	–
COc1cc(/C=C/c2cc(SC)nc(N)n2)ccc1O	–	Non-toxic	–	–	–	–	–	–	–	–
Sodium stibogluconate	–	–	–	–	–	–	–	88.5	> 7	–
COc1cc(/C=C/c2cc(SC)nc(N)n2)cc(OC)c1OC	> 40	Non-toxic	–	–	–	–	–	–	–	inactive

More lines, main results first:

IC50 (Leishmania donovani [4]) [µM]	Molecule	Activity (Syrian golden hamster)	inhibition in vivo at 50 mg/kg (Leishmania donovani [1]) [%]	Ratio CC50/IC50 [2]	CC50 at 72 h [3] [µM]	Activity [5]	inhibition in vivo at 30 mg/kg (Leishmania donovani [6]) [%]	inhibition (Leishmania donovani [7]) [%]	Ratio CC50/IC50 (Vero)	inhibition (Leishmania donovani [1])
2	COc1ccc(/C=C/c2cc(SC)nc(N)n2)cc1OC	Non-toxic	47.1	62	125	–	–	–	–	–
2	CSc1cc(/C=C/c2ccc(OCc3ccccc3)cc2)nc(N)n1	Non-toxic	88.4	188	376	Non-toxic	–	–	–	–
6.3	CSc1cc(/C=C/c2ccc(OS(=O)(=O)[O-])cc2)nc(N)n1.[Na+]	Non-toxic	55.1	48	301	–	–	–	–	–
2.7	COc1ccc(Nc2cc(/C=C/c3ccc(OC4CCCCO4)cc3)nc(N)n2)cc1 (stereo not given)	Non-toxic	78.2	128	345	–	–	–	–	–
0.5	COc1ccc(Nc2cc(/C=C/c3ccc(OCc4ccccc4)cc3)nc(N)n2)cc1	Non-toxic	78.1	116	57.8	–	–	–	–	–
12.9	CCOc1cc(/C=C/c2cc(SC)nc(N)n2)ccc1OC1CCCCO1 (stereo not given)	Non-toxic	33.5	19	248	–	–	–	–	–
9.1	COc1ccc(/C=C/c2cc(SC)nc(N)n2)cc1	Non-toxic	54.4	27	250	–	–	–	–	–
3.6	CSc1cc(/C=C/c2ccc(OC3CCCCO3)cc2)nc(N)n1 (stereo not given)	Non-toxic	54.4	34	122	–	–	–	–	–
